Source: PubChem BioAssay (several laboratories)
A selection: hits, their analogues and other compounds. The true share with any hit is near 7.2%.
M1 antag – antagonists of rat M1 muscarinic receptor. CHO-M1 cells, Fluo-4 calcium, ACh EC80 antagonist mode; active compounds read low. B-score at 10 µM. actives 3.4% (n = 64,000);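 active means calcium fluorescence response, raw or row-and-column corrected B-score, differing from the plate sample mean either way at a set confidence level, mostly lower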
M1 agonist – agonists of M1 muscarinic receptor | actives 3% (n = 64,000) | CHO-M1 cells, Fluo-4 calcium fluorescence, agonist mode; active compounds read high | AID 626 | B-score at 10 µM;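 active means fluorescence rise, raw or as B-score row- and column-corrected plate score, outside the 99.7% band of its plate's samples, either direction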
HEK293 NFkB inh – inhibitors of the PMA/ionomycin-induced NF-kB reporter in HEK293 cells | HEK-293 NF-kB luciferase reporter, luminescence | inhibition, % at 3 µM | actives 0.21% (n = 62,000) | AID 465;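 active means inhibition above the mean of all tested compounds plus 3 SD, cut at about 40% in these data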
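Reagent: PMA plus ionomycin mix as NF-kB-activating stimulus. Assay system: NF-kB luciferase reporter HEK-293 cells. Technique: luminescence from luciferase substrate reagent. Incubation: 1 h compound pre-incubation, 16 h PMA/ionomycin at 37 °C. Benchmarks: DMSO only as uninhibited control, 10 µM reference inhibitor as full inhibition. Repeats: tested once.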
DAT uptake mod – modulates human dopamine transporter uptake under cocaine | Q01959 | actives 1.3% (n = 110,000) | LLC-PK1 hDAT cells, [14C]-dopamine uptake with cocaine IC80; actives deviate in either direction | B-score at 10 µM;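 active means Z score or B-score, a plate-position-corrected score, falls beyond the plate's 99.7% confidence bounds, in either direction; inactive means both scores lie inside the 99.7% bounds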
Target sequence (Q01959 whole entry, looked up): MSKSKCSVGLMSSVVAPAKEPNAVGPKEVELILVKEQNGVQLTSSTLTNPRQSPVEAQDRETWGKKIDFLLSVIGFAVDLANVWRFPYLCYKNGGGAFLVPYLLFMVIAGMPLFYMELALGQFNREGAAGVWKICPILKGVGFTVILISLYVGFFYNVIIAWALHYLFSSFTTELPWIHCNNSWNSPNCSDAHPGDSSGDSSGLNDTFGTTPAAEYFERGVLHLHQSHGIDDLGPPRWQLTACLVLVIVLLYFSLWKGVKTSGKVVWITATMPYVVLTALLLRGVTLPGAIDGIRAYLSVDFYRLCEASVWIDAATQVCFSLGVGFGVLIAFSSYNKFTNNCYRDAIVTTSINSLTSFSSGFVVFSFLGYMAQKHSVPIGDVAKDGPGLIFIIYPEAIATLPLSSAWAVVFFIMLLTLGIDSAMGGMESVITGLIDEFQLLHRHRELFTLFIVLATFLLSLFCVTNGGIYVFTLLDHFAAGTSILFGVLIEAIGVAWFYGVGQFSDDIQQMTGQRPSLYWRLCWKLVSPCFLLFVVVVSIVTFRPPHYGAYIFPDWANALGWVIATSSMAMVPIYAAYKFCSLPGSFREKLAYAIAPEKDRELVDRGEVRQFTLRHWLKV
BAP1 block – inhibitors of human BAP1 deubiquitinase. Q92560. recombinant BAP1, Ub-AMC hydrolysis fluorescence kinetic; active compounds read low. calls only at 20 µM. actives 0.48% (n = 72,000);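 active means activity remaining at or below 50% of control, provided the compound also passes the data quality filters; inactive means the rest, including low values that fail the filters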
D1 allo mod – allosteric modulators of human D1 dopamine receptor | HEK293 D1, CRE-luciferase, dopamine EC30 potentiation; actives deviate in either direction | B-score at 10 µM | P21728 | actives 5.9% (n = 58,000) | AID 641;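 active means luminescence count or its row- and column-corrected plate score outside the 99.7% band of the plate's sample wells, on either side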
D1 mod confirm – D1 receptor (human) allosteric modulation, confirmed. HEK293 D1 CRE-luciferase, dopamine EC30 potentiation; active compounds read high. luminescence at 10 µM. actives 88% (n = 2,200). AID 642. shares compounds with D1 allo mod;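 active means luminescence in either of two replicates above the same-plate mean plus 3 SD of the low-dose dopamine control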
D1 ag no DA – activates D1 CRE-luciferase signal without dopamine present | AID 646 | shares compounds with D1 allo mod | HEK293 D1 CRE-luciferase, luminescence, no dopamine; active compounds read high | actives 0.8% (n = 1,900) | luminescence at 10 µM; in the data active means luminescence above about 3900
Isoprot counter – alters isoproterenol CRE-luciferase response in HEK293 cells. calls only at 10 µM. HEK293 D1 CRE-luciferase, isoproterenol EC30 counter-screen. AID 647. shares compounds with D1 allo mod. actives 63% (n = 2,200);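 active means luminescence in either replicate above plate mean of wells with a partly effective reference agonist dose plus 3 SD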;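 further: isoproterenol raises cAMP through native beta-adrenoceptor Gs so signal bypasses D1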
Of the large screens only hits and unclear results are named; the others gave an inactive call (follow-up assays come after a bar, where shown).

CCc1nnc(NC(=O)C2CC(=O)N(c3ccc(C)cc3)C2)s1 (centres undefined)	none
CC(C)Cn1c(-c2cccs2)nc2nc3ccccc3nc21	D1 allo mod 4.7 (not shown: BAP1 block) | D1 mod confirm 10104 | D1 ag no DA inactive | Isoprot counter inactive
COc1ccc(C(=O)NC2=C(C#N)CCC2)cc1OC	D1 allo mod 13 (not shown: BAP1 block) | D1 mod confirm 12668 | Isoprot counter active
CC(=O)Nc1ccc(N=Cc2ccc(C=Nc3ccc(NC(C)=O)cc3)cc2)cc1	none (no result: M1 antag, M1 agonist, HEK293 NFkB inh, DAT uptake mod, D1 allo mod)
Cc1cc(C)cc(Nc2ncc3c(n2)CC(c2ccco2)CC3=O)c1 (centres undefined)	D1 allo mod 4.7 | D1 mod confirm 7924 | D1 ag no DA inactive | Isoprot counter active
COc1cc(C2N3CC4(C)CN2CC(C)(C3)C4)ccc1O (centres undefined)	none (no result: DAT uptake mod)
CC1=C(C(=O)OCc2ccc3c(c2)OCO3)C(c2ccc([N+](=O)[O-])cc2)NC(=O)N1 (centres undefined)	none (no result: M1 antag, M1 agonist, HEK293 NFkB inh, DAT uptake mod, D1 allo mod)
CSC1=NC(=C2N=C(SC)c3ccccc32)c2ccccc21	none (no result: M1 antag, M1 agonist, HEK293 NFkB inh, DAT uptake mod, D1 allo mod)
CC1(C)C(c2cccs2)=NC(c2ccccc2)N1O (centres undefined)	D1 allo mod 3.6 | D1 mod confirm 9348 | Isoprot counter active
Cn1c(=O)c2c(nc(NCc3ccc4c(c3)OCO4)n2Cc2ccccc2F)n(C)c1=O	D1 allo mod 4.7 (no result: HEK293 NFkB inh) | D1 mod confirm 6940 | D1 ag no DA inactive | Isoprot counter active
Cc1noc(C)c1CSc1nc2ccccc2c(=O)n1-c1ccc(F)cc1F	none (no result: M1 antag, M1 agonist, DAT uptake mod, D1 allo mod)
O=S(=O)(Nc1ccc(-c2nc3cccnc3s2)cc1)c1cccs1	D1 allo mod 8.5 (not shown: BAP1 block) | D1 mod confirm 19148 | D1 ag no DA inactive | Isoprot counter active
CC(NC(=O)c1ccc(F)cc1)C(c1cccs1)N1CCN(C)CC1 (centres undefined)	none
COc1ccc(CNC(=O)c2nn3c(c2Cl)NC(c2ccc(Br)cc2)CC3C(F)(F)F)cc1 (centres undefined)	none (no result: M1 antag, M1 agonist, HEK293 NFkB inh, DAT uptake mod, D1 allo mod)
Cc1ccc2[nH]c(=O)c(CN(Cc3nnnn3Cc3ccccc3)C3CCCC3)cc2c1	none (not shown: BAP1 block)
CC(C)C1Cc2c(C#N)c(N)n(C)c(=S)c2CO1 (centres undefined)	D1 allo mod 9.8 (no result: HEK293 NFkB inh) | D1 mod confirm 11952 | D1 ag no DA inactive | Isoprot counter active
Cc1cc(C)nc(SCC(=O)Nc2ccc(Cl)cn2)n1	none (no result: M1 antag, M1 agonist, HEK293 NFkB inh, DAT uptake mod, D1 allo mod)
Cc1ccc(Cn2c(N3CCCCCC3)nc3c2c(=O)[nH]c(=O)n3C)cc1	D1 allo mod 3.1 | D1 mod confirm 9560 | D1 ag no DA inactive | Isoprot counter active
Cc1ccc(Cn2c(SCC(C)C)nc3c2c(=O)[nH]c(=O)n3C)cc1	D1 allo mod 7 | D1 mod confirm 15640 | D1 ag no DA inactive | Isoprot counter active
Cc1cc(=O)[nH]c(/N=C(\N)N2CCc3ccccc32)n1	none (no result: M1 antag, M1 agonist, HEK293 NFkB inh, DAT uptake mod, D1 allo mod)
N=c1c(S(=O)(=O)c2ccccc2)cc2c(=O)n3ccccc3nc2n1CC1CCCO1 (centres undefined)	D1 allo mod 7.6 | D1 mod confirm 10760 | D1 ag no DA inactive | Isoprot counter active
CC1=C(C(=O)OCCOc2ccccc2)C(c2ccccc2[N+](=O)[O-])C2=C(CCCC2=O)N1 (centres undefined)	none (no result: M1 antag, M1 agonist, HEK293 NFkB inh, DAT uptake mod, D1 allo mod)
NC(=O)c1c(NC(=O)CSc2nnc(-c3ccco3)n2-c2ccccc2)sc2c1CCC2	D1 allo mod 4.8 | D1 mod confirm 10124 | D1 ag no DA inactive | Isoprot counter inactive
Cc1ccc(C(=O)OCC(=O)Nc2ccccc2)cc1NC(=O)c1ccco1	D1 allo mod 4.4 | D1 mod confirm inactive | D1 ag no DA inactive | Isoprot counter inactive
CC1(C)Cc2c(sc3c2c(=N)n(Cc2ccco2)c(=O)n3Cc2ccc(F)cc2)CO1	D1 allo mod 23 (no result: BAP1 block) | D1 mod confirm 17584 | D1 ag no DA inactive | Isoprot counter active
COc1ccc(C(c2nnnn2Cc2cccs2)N2CCN(c3ccccc3F)CC2)cc1OC (centres undefined)	D1 allo mod 3.1 | D1 mod confirm inactive | D1 ag no DA inactive | Isoprot counter inactive
CCNc1nc(NC(C)(C)C)nc(N(CC)n2cnnc2)n1	D1 allo mod 2.7 | D1 mod confirm 8308 | D1 ag no DA inactive | Isoprot counter inactive
COc1ccc(C(=O)CSc2cc(C)nc3nc(C)nn23)cc1OC	D1 allo mod 5.1 | D1 mod confirm 9832 | Isoprot counter active
Cc1cc(N)n2ncc(-c3cccc(Br)c3)c2n1	D1 allo mod 6.4 | D1 mod confirm 10808 | D1 ag no DA inactive | Isoprot counter active
Cc1c(N2C(=O)c3ccc(Br)cc3C2=O)c(=O)n(-c2ccccc2)n1C	none (no result: M1 antag, M1 agonist, HEK293 NFkB inh, BAP1 block, D1 allo mod)
c1ccc2c(c1)OCC(c1csc3ncnc(N4CCOCC4)c13)O2 (centres undefined)	D1 allo mod 3.8 | D1 mod confirm inactive | D1 ag no DA inactive | Isoprot counter active
CSc1nc(N2CCOCC2)c2ccccc2n1	D1 allo mod 9.4 | D1 mod confirm 16028 | Isoprot counter active
Cc1ccc(-c2cn3c(n2)sc2cc(C)ccc23)cc1	none (no result: M1 antag, M1 agonist, HEK293 NFkB inh, DAT uptake mod, D1 allo mod)
COc1ccc(N2CC(C(=O)Nc3ccccc3C(=O)NCc3ccco3)CC2=O)cc1 (centres undefined)	none
Cc1cc(C)c2oc(-c3ccc(C)c(N=Cc4cccc([N+](=O)[O-])c4O)c3)nc2c1	none (no result: M1 antag, M1 agonist, HEK293 NFkB inh, DAT uptake mod, D1 allo mod)
CN(CCCNC(=O)c1cccc(N2CCCC2=O)c1)c1ccccc1	none (no result: D1 allo mod)
Cc1cccc(N(C(=O)Nc2ccccc2)C2=NCC(C)S2)c1 (centres undefined)	D1 allo mod 5.1 | D1 mod confirm 6412 | Isoprot counter active
Cn1cccc1C1NC(=O)c2c(sc3c2CCC(C(C)(C)C)C3)N1 (centres undefined)	D1 allo mod 3 | D1 mod confirm 7568 | D1 ag no DA inactive | Isoprot counter inactive
COc1ccc(N2Cc3cccc(C(=O)NC(C)CCc4ccco4)c3C2=O)cc1 (centres undefined)	D1 allo mod 3.4 | D1 mod confirm 11280 | D1 ag no DA inactive | Isoprot counter active
Cc1nc2cc([N+](=O)[O-])ccc2n1CCOC(=O)c1ccc([N+](=O)[O-])cc1	none (no result: M1 antag, M1 agonist, HEK293 NFkB inh, DAT uptake mod, D1 allo mod)
Cc1cc(C)cc(N2C(=O)CSC2c2ccc(Br)cc2)c1 (centres undefined)	none (no result: M1 antag, M1 agonist, HEK293 NFkB inh, DAT uptake mod, D1 allo mod)
CC(=O)Nc1ccc(S(=O)(=O)N(C2=NCC(C)S2)c2ccccc2)cc1 (centres undefined)	D1 allo mod 19 | D1 mod confirm inactive | D1 ag no DA inactive | Isoprot counter inactive
O=C(O)c1cc(C(c2ccc(O)c(C(=O)O)c2)C(Cl)(Cl)Cl)ccc1O	none (no result: M1 antag, M1 agonist, HEK293 NFkB inh, DAT uptake mod, D1 allo mod)
